Measured values reported in ChEMBL document CHEMBL1128321, “Piperazinylalkyl heterocycles as potential antipsychotic agents” (J Med Chem, 1995).
pKi: −log10 of the molar value.

Assays:
Rattus norvegicus [1] = experiment: Conditioned avoidance response activity was determined by the ability to block the conditioned avoidance of a foot shock at 5 mg/kg(ip); format: functional
Procedure, shortened: (§1)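 Male Fischer 344 rats (300–500 g) trained on a discrete-trial single-lever task, pressing the lever to avoid an impending shock; block of responding read at time of peak effect. Escape loss = percent of animals failing to escape the shock; >20% escape loss with CAR inhibition taken as potential for sedation.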

Rattus norvegicus [2] = experiment: Percentage of animals failing to escape the shock was measured and affords a rough index for nonspecific sedation at 5 mg/kg(ip)(>20% esc loss = potential for sedation); format: functional; procedure, shortened: as §1
[3] = Stability half-life at pH-2; format: physicochemical
Procedure, shortened: (§2)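 Half-life measured in solution at pH 2, about 3 × 10⁻³ M compound in citric acid–phosphate buffer at 22 °C.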

Rattus norvegicus [4] = experiment: Conditioned avoidance response activity was determined by the ability to block the conditioned avoidance of a foot shock at 15 mg/kg(ip); format: functional; procedure, shortened: as §1
[5] = Stability half-life at pH-2; stable; format: physicochemical; procedure, shortened: as §2
Rattus norvegicus [6] = experiment: Percentage of animals failing to escape shock was measured, affording a rough index for nonspecific sedation at 5 mg/kg(ip)
[7] = target: T1, 5-hydroxytryptamine receptor 1A (Rattus norvegicus, UniProt P19327); experiment: Binding affinity was determined against 5-hydroxytryptamine 1A receptor using […]
T1 sequence (P19327 whole entry): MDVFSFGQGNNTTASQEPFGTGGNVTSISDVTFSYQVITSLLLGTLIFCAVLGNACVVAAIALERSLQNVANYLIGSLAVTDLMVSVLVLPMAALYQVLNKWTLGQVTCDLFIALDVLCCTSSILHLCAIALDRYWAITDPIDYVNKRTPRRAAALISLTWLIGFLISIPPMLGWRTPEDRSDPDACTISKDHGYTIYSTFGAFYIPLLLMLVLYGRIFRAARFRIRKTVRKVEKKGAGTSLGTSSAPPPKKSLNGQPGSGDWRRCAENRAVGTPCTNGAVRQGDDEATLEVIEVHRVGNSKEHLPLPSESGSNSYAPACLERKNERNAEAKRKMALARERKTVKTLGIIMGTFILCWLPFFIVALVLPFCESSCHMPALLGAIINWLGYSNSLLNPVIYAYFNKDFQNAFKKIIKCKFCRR

Rattus norvegicus [8] = experiment: Conditioned avoidance response activity was determined by the ability to block the conditioned avoidance of a foot shock (ip); format: functional
Procedure, shortened: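 Male Fischer 344 rats (300–500 g) were trained on a single-lever discrete-trial task in which a lever press avoids an impending shock. Block of avoidance was scored at the time of peak effect. […] The percentage of rats failing to escape the shock (escape loss) was also recorded.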

half-life [3] | T1/2 [5] | pKi [7] | Compound | inhibition in vivo at 5 mg/kg (Rattus norvegicus [1]) | Esc loss (Rattus norvegicus [2]) | inhibition in vivo at 15 mg/kg (Rattus norvegicus [4]) | Esc loss (Rattus norvegicus [6]) | ED50 (Rattus norvegicus [8])
1.37 h | – | – | CC(C)Oc1ccccc1N1CCN(Cc2ccc(CN3CCCCC3=O)n2C)CC1 [RWJ-25730] | 87% | 8% | 98% | – | –
– | Stable | 7.49 | COc1ccccc1N1CCN(Cc2ccc(CN3CCCCCCC3=O)o2)CC1.O=C(O)CCC(=O)O | – | – | 99% | 19% | –
– | Stable | 7.54 | CC(C)Oc1ccccc1N1CCN(Cc2ccc(CN3CCCCCCC3=O)o2)CC1.O=C(O)CCC(=O)O | – | – | 76% | 1% | –
– | – | – | O=C1CC2(CCCC2)CC(=O)N1CCCCN1CCN(c2ncccn2)CC1 [BUSPIRONE] | – | – | – | – | 4.5 mg/kg
